In data set [1] the target is T1, Ryanodine receptor 1 (Oryctolagus cuniculus, UniProt P11716).
Data set [2] is described as follows: Toxicity in ip dosed Mus musculus Swiss-Webster (mouse) assessed as mortality measured after 24 hr. As to conditions: in vivo; call rule not given here. Format: organism-based.
Data set [3] concerns Musca domestica. As to the kind of experiment: Toxicity against SCR-susceptible Musca domestica (house fly) assessed as immobility compound administered by intrathoracic injection 2 hr after piperonyl butoxide treatment measured 4 hr post compound treatment. Format: functional. Summed up:
(§1)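 Houseflies first received 7.5 μg piperonyl butoxide in 0.5 μL acetone topically on the abdomen. After 2 h they were given the test compound by intrathoracic injection in 1 μL of 50% aqueous ethanol. Flies immobilised at 4 h were scored, and KD50 came from log dose–probit plots. Two independent experiments were run, each with 10 flies per dose and 1.5–2-fold dose spacing.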

Data set [4] has as its target T1, Ryanodine receptor 1. As to the kind of experiment: Ratio of compound IC50 to ryanodine IC50 for Ca2+-ryanodine receptor in Oryctolagus cuniculus (rabbit) skeletal muscle sarcoplasmic reticulum after 80 min by competitive inhibition assay. The format is ADME. Summed up:
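Rabbit fast skeletal muscle heavy SR (terminal cisternae) receptor, solubilised with 1 M NaCl, 1 mg CHAPS/mg protein and 40 mM Tris/maleate pH 7.1. […] Incubation was 80 min at 37°C, then GF/C filtration. IC50 came from Hill regression.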

For data set [5], the system named is Musca domestica. In words: Toxicity against SCR-susceptible Musca domestica (house fly) assessed as immobility compound administered by intrathoracic injection measured 4 hr post compound treatment. Format: functional. The method, boiled down: (§2)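 Houseflies without piperonyl butoxide pretreatment received ryanoid by intrathoracic injection in 50% aqueous ethanol. Knockdown (immobility) was scored 4 h after treatment, and KD50 came from log dose–probit plots. Two independent experiments were run, each with 10 flies per dose and 1.5–2-fold dose spacing.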

Data set [6] has as its system Musca domestica. In words: Ratio of compound KD50 to ryanodine KD50 for SCR-susceptible Musca domestica (house fly) assessed as immobility compound administered by intrathoracic injection 2 hr after piperonyl butoxide treatment measured 4 hr post compound treatment. The format is functional. The method, boiled down:
as §1

Data set [7] deals with Mus musculus. In words: Ratio of compound LC50 to ryanodine LC50 for ip dosed Mus musculus Swiss-Webster (mouse) assessed as mortality measured after 24 hr. The format is ADME, organism-based. As to conditions: in vivo.
The test system of data set [8] is Musca domestica. As to the kind of experiment: Ratio of compound KD50 to ryanodine KD50 for SCR-susceptible Musca domestica (house fly) assessed as immobility compound administered by intrathoracic injection measured 4 hr post compound treatment. The format is ADME, organism-based. The settings on record: in vivo, other. The method, boiled down:
as §2

Data set [9] has as its system Musca domestica. As to the kind of experiment: Drug metabolism in SCR-susceptible Musca domestica (house fly) assessed as unidentified metabolite intermediate Rf in exctreta at 160 ug/g after 4 hr by TLC method. The format is ADME, organism-based. The settings on record: in vivo.
The subject of data set [10] is Musca domestica. As to the kind of experiment: Drug metabolism in SCR-susceptible Musca domestica (house fly) assessed as unidentified metabolite intermediate Rf in exctreta at 160 ug/g after 1 hr by TLC method. The format is ADME, organism-based. As to conditions: in vivo. The method, boiled down: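 Excreta were extracted with MeOH, then run on TLC on 0.20-mm silica gel in 15% MeOH/CHCl3. Metabolites were detected by liquid scintillation counting.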

T1 sequence (P11716 whole entry): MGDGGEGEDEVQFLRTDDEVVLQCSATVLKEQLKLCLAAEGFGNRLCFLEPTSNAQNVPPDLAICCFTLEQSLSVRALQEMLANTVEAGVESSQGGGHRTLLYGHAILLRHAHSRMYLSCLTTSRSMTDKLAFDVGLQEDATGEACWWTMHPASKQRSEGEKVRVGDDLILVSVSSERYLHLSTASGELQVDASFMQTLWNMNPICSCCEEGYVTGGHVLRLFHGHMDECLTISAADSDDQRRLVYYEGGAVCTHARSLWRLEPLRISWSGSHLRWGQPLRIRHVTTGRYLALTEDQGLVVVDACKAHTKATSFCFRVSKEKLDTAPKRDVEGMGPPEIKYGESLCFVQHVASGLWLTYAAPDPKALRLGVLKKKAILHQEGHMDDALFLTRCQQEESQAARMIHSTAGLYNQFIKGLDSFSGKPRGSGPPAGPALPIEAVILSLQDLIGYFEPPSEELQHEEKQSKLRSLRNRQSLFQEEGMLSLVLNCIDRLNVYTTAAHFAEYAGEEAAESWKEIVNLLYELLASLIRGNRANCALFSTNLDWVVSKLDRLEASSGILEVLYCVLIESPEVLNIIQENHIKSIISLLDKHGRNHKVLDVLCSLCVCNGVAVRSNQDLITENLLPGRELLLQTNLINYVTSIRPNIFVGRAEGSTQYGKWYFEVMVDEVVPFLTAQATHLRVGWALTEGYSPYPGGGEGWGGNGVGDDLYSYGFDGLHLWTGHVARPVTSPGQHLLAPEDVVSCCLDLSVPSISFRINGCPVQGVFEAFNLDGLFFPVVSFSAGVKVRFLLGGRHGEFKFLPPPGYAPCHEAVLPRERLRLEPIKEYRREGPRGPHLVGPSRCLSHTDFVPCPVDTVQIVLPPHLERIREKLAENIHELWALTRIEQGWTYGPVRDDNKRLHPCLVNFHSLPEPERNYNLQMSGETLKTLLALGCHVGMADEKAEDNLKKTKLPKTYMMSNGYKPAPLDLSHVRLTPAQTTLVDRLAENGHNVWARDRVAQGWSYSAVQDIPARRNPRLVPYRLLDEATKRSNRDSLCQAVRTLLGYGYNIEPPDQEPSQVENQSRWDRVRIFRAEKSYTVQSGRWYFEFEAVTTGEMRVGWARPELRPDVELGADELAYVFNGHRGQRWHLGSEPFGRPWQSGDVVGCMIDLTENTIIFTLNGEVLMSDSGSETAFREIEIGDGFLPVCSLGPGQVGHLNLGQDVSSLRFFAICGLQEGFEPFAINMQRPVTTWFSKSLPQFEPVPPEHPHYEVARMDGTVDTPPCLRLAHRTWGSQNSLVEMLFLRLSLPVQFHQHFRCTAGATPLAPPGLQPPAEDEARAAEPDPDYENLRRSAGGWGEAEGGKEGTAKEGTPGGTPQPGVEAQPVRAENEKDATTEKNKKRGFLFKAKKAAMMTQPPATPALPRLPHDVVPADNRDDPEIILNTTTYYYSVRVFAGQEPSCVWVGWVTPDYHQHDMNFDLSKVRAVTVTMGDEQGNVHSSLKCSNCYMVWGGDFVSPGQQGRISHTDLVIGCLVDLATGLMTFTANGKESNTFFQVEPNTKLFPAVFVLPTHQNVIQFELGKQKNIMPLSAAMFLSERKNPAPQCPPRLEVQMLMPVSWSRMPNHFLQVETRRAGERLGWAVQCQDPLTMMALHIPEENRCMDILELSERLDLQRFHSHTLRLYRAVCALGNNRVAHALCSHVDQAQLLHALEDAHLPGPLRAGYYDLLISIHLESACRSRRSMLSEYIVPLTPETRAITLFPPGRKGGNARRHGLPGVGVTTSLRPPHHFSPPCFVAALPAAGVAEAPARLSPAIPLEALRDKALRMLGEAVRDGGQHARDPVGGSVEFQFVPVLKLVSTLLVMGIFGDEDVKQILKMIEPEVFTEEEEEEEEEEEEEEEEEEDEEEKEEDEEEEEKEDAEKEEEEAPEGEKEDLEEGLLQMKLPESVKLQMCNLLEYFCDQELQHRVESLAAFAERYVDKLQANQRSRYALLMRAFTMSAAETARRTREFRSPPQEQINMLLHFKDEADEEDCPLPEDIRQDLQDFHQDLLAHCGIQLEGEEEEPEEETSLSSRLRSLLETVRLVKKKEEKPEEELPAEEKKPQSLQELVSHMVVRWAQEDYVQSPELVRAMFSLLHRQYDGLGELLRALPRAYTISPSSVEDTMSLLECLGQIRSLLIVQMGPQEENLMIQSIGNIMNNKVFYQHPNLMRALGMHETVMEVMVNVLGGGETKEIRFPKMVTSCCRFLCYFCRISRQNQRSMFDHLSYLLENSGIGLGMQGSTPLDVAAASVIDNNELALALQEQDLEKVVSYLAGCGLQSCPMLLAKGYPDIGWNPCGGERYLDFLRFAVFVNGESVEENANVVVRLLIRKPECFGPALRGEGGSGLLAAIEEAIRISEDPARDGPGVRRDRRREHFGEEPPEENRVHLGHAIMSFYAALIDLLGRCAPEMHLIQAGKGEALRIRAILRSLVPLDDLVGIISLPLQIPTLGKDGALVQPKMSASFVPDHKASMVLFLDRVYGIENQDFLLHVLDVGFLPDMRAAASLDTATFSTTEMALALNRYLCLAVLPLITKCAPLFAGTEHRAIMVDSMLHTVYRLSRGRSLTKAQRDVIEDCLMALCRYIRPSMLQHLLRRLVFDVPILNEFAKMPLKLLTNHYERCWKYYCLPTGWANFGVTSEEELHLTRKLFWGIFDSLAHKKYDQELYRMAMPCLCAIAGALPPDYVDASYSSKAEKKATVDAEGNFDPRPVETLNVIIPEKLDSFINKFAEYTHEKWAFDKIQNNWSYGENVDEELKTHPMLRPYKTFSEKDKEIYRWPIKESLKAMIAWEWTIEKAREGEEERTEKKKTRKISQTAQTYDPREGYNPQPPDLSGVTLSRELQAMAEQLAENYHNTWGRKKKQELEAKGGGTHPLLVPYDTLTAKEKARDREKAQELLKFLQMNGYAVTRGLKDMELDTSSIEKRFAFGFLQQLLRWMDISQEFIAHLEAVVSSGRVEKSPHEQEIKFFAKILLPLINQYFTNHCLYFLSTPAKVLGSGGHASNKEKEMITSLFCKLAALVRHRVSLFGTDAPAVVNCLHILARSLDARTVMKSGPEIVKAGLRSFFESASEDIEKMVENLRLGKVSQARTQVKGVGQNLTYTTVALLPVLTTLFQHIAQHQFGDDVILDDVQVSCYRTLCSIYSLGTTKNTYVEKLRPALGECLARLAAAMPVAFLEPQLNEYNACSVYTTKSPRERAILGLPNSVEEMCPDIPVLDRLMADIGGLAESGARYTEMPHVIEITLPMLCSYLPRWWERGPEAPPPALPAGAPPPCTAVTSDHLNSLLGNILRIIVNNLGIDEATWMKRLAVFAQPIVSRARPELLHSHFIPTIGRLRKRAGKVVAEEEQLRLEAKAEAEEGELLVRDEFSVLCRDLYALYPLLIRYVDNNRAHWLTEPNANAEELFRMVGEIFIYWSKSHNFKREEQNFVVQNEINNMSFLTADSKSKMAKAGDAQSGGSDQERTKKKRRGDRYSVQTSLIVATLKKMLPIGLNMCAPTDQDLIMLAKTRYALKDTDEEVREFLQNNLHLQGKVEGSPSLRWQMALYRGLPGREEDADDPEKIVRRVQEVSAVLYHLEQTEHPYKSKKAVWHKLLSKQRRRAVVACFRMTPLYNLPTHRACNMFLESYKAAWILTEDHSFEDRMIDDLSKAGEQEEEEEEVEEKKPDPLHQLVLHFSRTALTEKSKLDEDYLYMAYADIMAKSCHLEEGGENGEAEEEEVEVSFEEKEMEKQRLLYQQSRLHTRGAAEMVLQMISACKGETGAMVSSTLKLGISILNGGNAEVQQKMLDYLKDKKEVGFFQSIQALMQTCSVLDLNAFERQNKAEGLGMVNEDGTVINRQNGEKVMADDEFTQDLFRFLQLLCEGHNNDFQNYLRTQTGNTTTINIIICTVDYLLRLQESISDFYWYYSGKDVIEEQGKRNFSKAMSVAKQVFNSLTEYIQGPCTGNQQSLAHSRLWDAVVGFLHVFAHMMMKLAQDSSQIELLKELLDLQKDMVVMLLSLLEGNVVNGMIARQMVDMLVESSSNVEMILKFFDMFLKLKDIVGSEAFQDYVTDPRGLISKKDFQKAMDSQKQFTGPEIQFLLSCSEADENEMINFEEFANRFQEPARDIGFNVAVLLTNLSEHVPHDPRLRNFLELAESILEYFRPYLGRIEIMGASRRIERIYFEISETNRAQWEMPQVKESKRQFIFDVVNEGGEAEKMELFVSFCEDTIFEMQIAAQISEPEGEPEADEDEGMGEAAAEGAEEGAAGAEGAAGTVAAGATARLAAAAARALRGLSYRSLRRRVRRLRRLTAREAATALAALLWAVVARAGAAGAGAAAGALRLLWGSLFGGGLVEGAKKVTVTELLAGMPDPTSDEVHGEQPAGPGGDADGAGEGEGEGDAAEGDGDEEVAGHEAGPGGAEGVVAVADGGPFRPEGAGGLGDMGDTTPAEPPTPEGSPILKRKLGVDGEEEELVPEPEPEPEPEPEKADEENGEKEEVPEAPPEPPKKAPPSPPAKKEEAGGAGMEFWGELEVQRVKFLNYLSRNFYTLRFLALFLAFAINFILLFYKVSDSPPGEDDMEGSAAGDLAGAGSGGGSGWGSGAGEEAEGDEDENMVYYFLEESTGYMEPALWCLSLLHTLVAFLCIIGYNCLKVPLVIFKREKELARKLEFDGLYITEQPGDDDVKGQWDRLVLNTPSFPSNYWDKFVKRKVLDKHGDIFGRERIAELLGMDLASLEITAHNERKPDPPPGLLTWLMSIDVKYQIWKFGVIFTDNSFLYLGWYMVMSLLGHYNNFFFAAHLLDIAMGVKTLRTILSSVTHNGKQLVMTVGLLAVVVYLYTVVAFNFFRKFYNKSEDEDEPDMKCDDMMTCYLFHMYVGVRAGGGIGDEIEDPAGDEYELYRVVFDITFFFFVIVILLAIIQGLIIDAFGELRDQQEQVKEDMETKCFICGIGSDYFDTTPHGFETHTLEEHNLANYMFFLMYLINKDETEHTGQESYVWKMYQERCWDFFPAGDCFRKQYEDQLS

On to `C=C1CC[C@]2(O)[C@]3(C)C[C@]4(O)O[C@@]2([C@@H]1O)[C@]1(O)[C@@]3(O)[C@H](O)[C@](O)(C(C)C)[C@@]14C` [DIDEHYDRORYANODOL], for which, in data set [1], the IC50 worked out at 10000 nM. Further, the 50% lethal dose (LD50) at 24 h in [2] was above 20 mg/kg. Also, the KD50 in data set [3] is 0.36 µg/g.
In turn, `CC(C)[C@@]1(O)[C@@H](OC(=O)c2ccc[nH]2)[C@@]2(O)[C@@]3(C)C[C@]4(O)O[C@@]5(C(=O)[C@@H](C)CC[C@]35O)[C@@]2(O)[C@]14C` [10-KETORYANODINE] displayed a concentration for half-maximal inhibition (IC50) in data set [1] of 100 nM. Besides, the 50% lethal dose (LD50) at 24 h in data set [2] came out at 0.55 mg/kg. Besides, in [3], the KD50 was above 20 µg/g.
`CCCCn1cccc1C(=O)O[C@H]1[C@@]2(O)[C@@]3(C)C[C@]4(O)O[C@@]5([C@H](O)[C@@H](C)CC[C@]35O)[C@@]2(O)[C@]4(C)[C@@]1(O)C(C)C` [N-BUTYLRYANODINE] registered an IC50 in [1] of 860 nM.
`CC1=CC[C@]2(O)[C@]3(C)C[C@]4(O)O[C@@]2(C1=O)[C@]1(O)[C@@]3(O)[C@H](OC(=O)c2ccc[nH]2)[C@](O)(C(C)C)[C@@]14C` displayed an IC50 in [1] of 7300 nM. Also, the LD50 at 24 h in data set [2] was above 5 mg/kg.
For `CC(C)[C@@]1(O)[C@@H](OC(=O)c2[nH]c(Br)c(Br)c2Br)[C@@]2(O)[C@@]3(C)C[C@]4(O)O[C@@]5([C@H](O)[C@@H](C)CC[C@]35O)[C@@]2(O)[C@]14C` [24,25,26-TRIBROMORYANODINE], in that order: above 10000 nM and above 20 mg/kg.
In data set [1], `CO[C@@H]1[C@@H](C)CC[C@]2(O)[C@]3(C)C[C@]4(OC)O[C@]12[C@]1(O)[C@@]3(OC)[C@H](OC(=O)c2cccn2C)[C@](O)(C(C)C)[C@]41C` gave an IC50 above 10000 nM. Further, the LD50 at 24 h in data set [2] was above 20 mg/kg. The KD50 in [3] was above 20 µg/g.
`CO[C@@]12C[C@@]3(C)[C@@]4(O)CC[C@H](C)[C@@H](O)[C@]4(O1)[C@]1(O)[C@@]3(O)[C@H](OC(=O)c3cccn3C)[C@](O)(C(C)C)[C@]21C` gave an IC50 in data set [1] of 280 nM. Moreover, the 50% lethal dose (LD50) at 24 h in [2] worked out at 17 mg/kg. Also, the KD50 in data set [3] is above 20 µg/g.
In the case of `CC(C)[C@@]1(O)[C@@H](O)[C@@]2(O)[C@@]3(C)C[C@]4(O)O[C@@]5([C@H](O)[C@@H](C)CC[C@]35O)[C@@]2(O)[C@]14C` [RYANODOL], the “Ratio IC50” value in data set [4] was determined as 3500. For the same compound, the KD50 in [5] was determined as 1.1 µg/g; in data set [3], 0.34 µg/g. Further, in [1], the IC50 amounted to 35000 nM. For the same compound, the Ratio in [6] is on record as 3.6; in data set [7], above 200; in data set [8] it was 0.8. In addition, the LD50 at 24 h in data set [2] was above 20 mg/kg.
Take `CC(CO)[C@@]1(O)[C@@H](OC(=O)c2ccc[nH]2)[C@@]2(O)[C@@]3(C)C[C@]4(O)O[C@@]5([C@H](O)[C@@H](C)CC[C@]35O)[C@@]2(O)[C@]14C` (stereo not given in full) [18-HYDROXYRYANODINE]: the concentration for half-maximal inhibition (IC50) in data set [1] was 88 nM. Also, in data set [2], the LD50 at 24 h came to 0.9 mg/kg.
Compound `CC(C)[C@@]1(O)[C@@H](OC(=O)c2ccc[nH]2)[C@@]2(O)[C@@]3(C)C[C@]4(O)O[C@@]5([C@H](O)[C@](O)(CO)CC[C@]35O)[C@@]2(O)[C@]14C` [9,21-DIHYDROXYRYANODINE] displayed an IC50 in data set [1] of 4900 nM. The KD50 in data set [3] was 10 µg/g.
In data set [1], `CC1=C(C(C)C)[C@@H](OC(=O)c2ccc[nH]2)[C@@]2(O)[C@@]3(C)CC(=O)O[C@@]4([C@H](O)[C@@H](C)CC[C@]34O)[C@@]12O` [ANHYDRORYANODINE] had an IC50 above 10000 nM. Also, the median lethal dose (LD50) at 24 h in data set [2] was above 20 mg/kg.
Take `CC(C)[C@@]1(O)[C@@H](OC(=O)c2ccc[nH]2)[C@@]2(O)[C@@]3(C)C[C@]4(O)O[C@@]5([C@H](O)[C@@H](C)CC[C@]35O)[C@@]2(O)[C@@]14C` [RYANODINE]: the LD50 at 24 h in [2] amounted to 0.1 mg/kg.
In the case of `CO[C@@]12C[C@@]3(C)[C@@]4(O)CC[C@H](C)[C@@H](O)[C@]4(O1)[C@]1(O)[C@@]3(OC)[C@H](OC(=O)c3cccn3C)[C@](O)(C(C)C)[C@]21C`, the half-maximal inhibitory concentration (IC50) in [1] worked out at 4500 nM. The LD50 at 24 h in [2] was above 20 mg/kg. Further, the KD50 in data set [3] is above 20 µg/g.
`CO[C@@]12C[C@@]3(C)[C@@]4(OC)CC[C@H](C)[C@@H](O)[C@]4(O1)[C@]1(O)[C@@]3(O)[C@H](OC(=O)c3cccn3C)[C@](O)(C(C)C)[C@]21C` displayed an IC50 in data set [1] of 1300 nM. Moreover, the KD50 in data set [3] is 12 µg/g.
As to `CC(C)[C@@]1(O)[C@@H](OC(=O)c2ccc[nH]2)[C@@]2(O)[C@@]3(C)C[C@]4(O)O[C@@]5([C@H](O)C6(CC[C@]35O)CO6)[C@@]2(O)[C@]14C` (stereo not given in full) [9,21-EPOXYRYANODINE], in data set [1], the IC50 was found to be 140 nM. Moreover, the LD50 at 24 h in data set [2] was 1.5 mg/kg. For the same compound, in data set [3], the KD50 was 0.3 µg/g.
For the compound `CC(C)[C@@]1(O)[C@@H](OC(=O)c2cc[nH]c2)[C@@]2(O)[C@]3(C)C[C@@]4(O)O[C@@]5([C@H](O)[C@@H](C)CC[C@]35O)[C@@]2(O)[C@@]41C` [RYANODINE], the Drug metabolism entry in data set [9] and in [10] was “Active” each time.
For the compound `CC(C)[C@@]1(O)[C@@H](OC(=O)c2cccn2Cc2ccccc2)[C@@]2(O)[C@@]3(C)C[C@]4(O)O[C@@]5([C@H](O)[C@@H](C)CC[C@]35O)[C@@]2(O)[C@]14C` [N-BENZYLRYANODINE], the IC50 in data set [1] is 310 nM. In data set [2], the LD50 at 24 h is 6.3 mg/kg.
On to `CC(C)[C@@]1(O)[C@@H](OC(=O)c2ccc[nH]2)[C@@]2(O)[C@@]3(C)C[C@]4(O)O[C@@]5([C@H](O)[C@H](C)CC[C@]35O)[C@@]2(O)[C@]14C` [EPIRYANODINE], for which the LD50 at 24 h in [2] stood at 0.47 mg/kg.
The compound `C=C1CC[C@]2(O)[C@]3(C)C[C@]4(O)O[C@@]2([C@@H]1O)[C@]1(O)[C@@]3(O)[C@H](OC(=O)c2ccc[nH]2)[C@](O)(C(C)C)[C@@]14C` [DEHYDRORYANODINE] had a 50% inhibitory concentration (IC50) in [1] of 13 nM. Moreover, the LD50 at 24 h in data set [2] turned out to be 0.1 mg/kg. The KD50 in [3] was 0.03 µg/g.
In turn, `CC(=O)O[C@@H]1[C@@H](C)CC[C@]2(O)[C@]3(C)C[C@]4(O)O[C@]12[C@]1(O)[C@@]3(O)[C@H](OC(=O)c2ccc[nH]2)[C@](O)(C(C)C)[C@@]14C` [10-ACETYLRYANODINE] yielded an IC50 in data set [1] of 140 nM. For the same compound, the KD50 in data set [3] was found to be 0.5 µg/g.

The record behind these values is ChEMBL document CHEMBL3045240 (J Med Chem, 1987).
